From ChEMBL document CHEMBL1132270, “Synthesis and structure-activity relationships of a new model of arylpiperazines. 4. 1-[omega-(4-Arylpiperazin-1-yl)alkyl]-3-(diphenylmethylene) - 2, 5-pyrrolidinediones and -3-(9H-fluoren-9-ylidene)-2, 5-pyrrolidinediones: study of the steric requirements of the terminal amide fragment on 5-HT1A …” (J Med Chem, 1999)

Experiments:
[1] = target: T1, 5-hydroxytryptamine receptor 1A (Rattus norvegicus, UniProt P19327); assay: Binding affinity at 5-hydroxytryptamine 1A (5-HT1A) receptor in rat cerebral cortex using [3H]8-OH-DPAT as radioligand; format: tissue-based
T1 sequence (P19327 whole entry): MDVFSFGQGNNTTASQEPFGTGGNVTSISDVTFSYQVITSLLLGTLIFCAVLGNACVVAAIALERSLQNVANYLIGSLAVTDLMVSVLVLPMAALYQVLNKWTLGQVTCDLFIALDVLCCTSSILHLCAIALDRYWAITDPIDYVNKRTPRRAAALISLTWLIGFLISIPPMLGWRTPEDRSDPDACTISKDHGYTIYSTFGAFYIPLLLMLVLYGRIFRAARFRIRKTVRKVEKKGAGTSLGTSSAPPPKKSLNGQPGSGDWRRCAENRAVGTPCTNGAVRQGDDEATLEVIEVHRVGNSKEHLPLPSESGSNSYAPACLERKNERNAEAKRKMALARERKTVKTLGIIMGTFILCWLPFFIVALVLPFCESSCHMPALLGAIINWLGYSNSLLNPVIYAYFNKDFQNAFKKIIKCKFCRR

[2] = target: T2, Adrenergic receptor alpha-1 (Rattus norvegicus, UniProt P15823+P23944+P43140); assay: In vitro binding affinity was evaluated on alpha-1 adrenergic receptor from rat cerebral cortex by using [3H]prazosin as radioligand; format: tissue-based
T2 sequence (P15823 whole entry): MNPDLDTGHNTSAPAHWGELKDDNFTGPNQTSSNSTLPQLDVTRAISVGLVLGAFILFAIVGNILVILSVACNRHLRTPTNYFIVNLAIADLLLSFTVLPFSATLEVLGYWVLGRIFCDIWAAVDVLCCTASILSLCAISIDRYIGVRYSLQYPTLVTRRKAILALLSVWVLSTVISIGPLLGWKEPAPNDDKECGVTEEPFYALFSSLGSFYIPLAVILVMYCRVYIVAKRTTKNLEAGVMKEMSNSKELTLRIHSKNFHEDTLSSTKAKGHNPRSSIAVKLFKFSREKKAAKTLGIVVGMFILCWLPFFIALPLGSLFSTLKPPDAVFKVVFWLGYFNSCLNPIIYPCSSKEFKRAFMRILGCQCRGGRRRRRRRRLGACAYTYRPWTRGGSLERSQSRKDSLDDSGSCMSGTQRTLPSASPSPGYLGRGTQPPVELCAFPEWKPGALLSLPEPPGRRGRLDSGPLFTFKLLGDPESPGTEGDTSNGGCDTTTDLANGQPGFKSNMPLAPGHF
T2 sequence (P23944 whole entry): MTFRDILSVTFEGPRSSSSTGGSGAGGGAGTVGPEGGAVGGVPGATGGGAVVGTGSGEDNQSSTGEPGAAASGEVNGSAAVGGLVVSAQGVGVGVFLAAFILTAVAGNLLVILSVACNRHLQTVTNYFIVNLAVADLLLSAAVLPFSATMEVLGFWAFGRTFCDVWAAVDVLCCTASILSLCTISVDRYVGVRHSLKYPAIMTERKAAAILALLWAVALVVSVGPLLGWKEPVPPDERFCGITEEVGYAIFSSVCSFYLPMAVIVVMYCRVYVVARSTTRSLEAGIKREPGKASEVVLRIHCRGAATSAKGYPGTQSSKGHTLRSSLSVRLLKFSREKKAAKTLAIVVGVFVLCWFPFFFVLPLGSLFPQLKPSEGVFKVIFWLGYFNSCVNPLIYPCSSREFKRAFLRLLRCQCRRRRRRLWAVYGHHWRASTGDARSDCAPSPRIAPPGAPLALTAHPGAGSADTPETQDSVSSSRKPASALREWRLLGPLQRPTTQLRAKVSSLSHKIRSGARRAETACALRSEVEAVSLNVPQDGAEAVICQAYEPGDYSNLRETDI
T2 sequence (P43140 whole entry): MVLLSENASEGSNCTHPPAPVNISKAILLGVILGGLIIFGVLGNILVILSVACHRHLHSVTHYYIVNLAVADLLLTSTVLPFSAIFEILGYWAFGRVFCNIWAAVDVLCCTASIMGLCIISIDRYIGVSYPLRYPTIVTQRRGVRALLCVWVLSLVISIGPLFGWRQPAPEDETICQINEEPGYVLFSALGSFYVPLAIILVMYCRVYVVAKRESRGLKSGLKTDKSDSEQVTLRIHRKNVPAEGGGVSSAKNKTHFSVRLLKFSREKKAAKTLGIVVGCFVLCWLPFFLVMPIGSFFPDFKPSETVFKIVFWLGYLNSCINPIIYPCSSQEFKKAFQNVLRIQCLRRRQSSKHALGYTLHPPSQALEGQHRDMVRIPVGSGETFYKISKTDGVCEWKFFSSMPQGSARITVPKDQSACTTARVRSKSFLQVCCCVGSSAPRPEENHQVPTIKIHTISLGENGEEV
How it was run: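 Nonspecific: 10 μM phentolamine. Filter-bound radioactivity by scintillation; IC50 from competition curves, Ki by Cheng–Prusoff; mean ± SEM of 2–4 triplicate experiments.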

[3] = target: D(2) dopamine receptor (Rattus norvegicus, UniProt P61169); assay: In vitro binding affinity towards Dopamine receptor D2 of rat striatal membranes using [3H]- raclopride
D(2) dopamine receptor, sequence (P61169 whole entry): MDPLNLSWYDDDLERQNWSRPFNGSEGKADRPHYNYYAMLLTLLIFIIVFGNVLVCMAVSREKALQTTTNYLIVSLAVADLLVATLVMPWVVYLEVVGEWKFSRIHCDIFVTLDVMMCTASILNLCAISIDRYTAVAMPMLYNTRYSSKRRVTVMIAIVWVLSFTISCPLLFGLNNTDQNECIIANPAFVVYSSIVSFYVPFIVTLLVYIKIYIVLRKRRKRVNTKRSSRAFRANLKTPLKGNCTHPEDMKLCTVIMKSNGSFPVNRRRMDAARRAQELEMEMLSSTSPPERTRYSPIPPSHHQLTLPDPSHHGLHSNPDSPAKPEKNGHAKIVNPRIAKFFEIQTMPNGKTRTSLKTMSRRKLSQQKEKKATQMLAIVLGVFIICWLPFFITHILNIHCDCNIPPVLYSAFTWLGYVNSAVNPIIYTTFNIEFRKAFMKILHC
How it was run: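 Male Sprague–Dawley rat (180–200 g) striatal membranes (125–150 μg protein) incubated 60 min at 25 °C with 0.8 nM [3H]raclopride in 50 mM Tris-HCl pH 7.4 with 120 mM NaCl, 5 mM KCl, 2 mM CaCl2, 1 mM MgCl2, 0.1% ascorbic acid. Nonspecific: 1 μM (+)-butaclamol. Filtration, scintillation counting; IC50 fitted, Ki by Cheng–Prusoff; mean ± SEM of 2–4 triplicate experiments.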

Row | SMILES | Ki [1] [nM] | Ki [2] [nM] | Ki [3] [nM]
1 | O=C1CC(=C2c3ccccc3-c3ccccc32)C(=O)N1CCCN1CCN(c2cccc(Cl)c2)CC1 | > 1000 | > 10000 | > 10000
2 | O=C1CC(=C2c3ccccc3-c3ccccc32)C(=O)N1CCCN1CCN(c2ccc(F)cc2)CC1 | > 10000 | 61 | > 10000
3 | O=C1CC(=C2c3ccccc3-c3ccccc32)C(=O)N1CCCCN1CCN(c2ccccc2)CC1 | 14 | 60 | 397
4 | O=C1CC(=C2c3ccccc3-c3ccccc32)C(=O)N1CCCN1CCN(c2ccccc2)CC1 | > 1000 | 646 | > 1000
5 | COc1ccccc1N1CCN(CCCCN2C(=O)CC(=C3c4ccccc4-c4ccccc43)C2=O)CC1 | 9 | 10 | > 10000
6 | O=C1CC(=C2c3ccccc3-c3ccccc32)C(=O)N1CCCN1CCN(c2cccc(C(F)(F)F)c2)CC1 | > 1000 | > 10000 | > 10000
7 | O=C1CC(=C(c2ccccc2)c2ccccc2)C(=O)N1CCCCN1CCN(c2ccc(F)cc2)CC1 | – | 51 | –
8 | COc1ccccc1N1CCN(CCCN2C(=O)CC(=C3c4ccccc4-c4ccccc43)C2=O)CC1 | 37 | 161 | > 1000
9 | O=C1CC(=C2c3ccccc3-c3ccccc32)C(=O)N1CCCCN1CCN(c2ccc(F)cc2)CC1 | > 10000 | 266 | > 10000
10 | COc1ccccc1N1CCN(C/C=C/CN2C(=O)CC(=C(c3ccccc3)c3ccccc3)C2=O)CC1 | 27 | – | –
11 | COc1ccccc1N1CCN(CC#CCN2C(=O)CC(=C(c3ccccc3)c3ccccc3)C2=O)CC1 | 6.6 | – | –
12 | O=C1CC(=C2c3ccccc3-c3ccccc32)C(=O)N1CCN1CCN(c2ccccc2)CC1 | > 10000 | 196 | > 10000
13 | O=C1CC(=C2c3ccccc3-c3ccccc32)C(=O)N1CCCCN1CCN(c2cccc(C(F)(F)F)c2)CC1 | > 1000 | > 10000 | > 1000
14 | COc1ccccc1N1CCN(CN2C(=O)CC(=C3c4ccccc4-c4ccccc43)C2=O)CC1 | 61 | > 1000 | > 10000
15 | O=C1CC(=C(c2ccccc2)c2ccccc2)C(=O)N1CCCCN1CCN(c2cccc(C(F)(F)F)c2)CC1 | 15 | – | –
16 | O=C1CC(=C2c3ccccc3-c3ccccc32)C(=O)N1CN1CCN(c2cccc(Cl)c2)CC1 | 42 | 316 | > 10000
17 | COc1ccccc1N1CCN(C/C=C\CN2C(=O)CC(=C(c3ccccc3)c3ccccc3)C2=O)CC1 | 237 | – | –
18 | O=C1CC(=C2c3ccccc3-c3ccccc32)C(=O)N1CCN1CCN(c2ccc(F)cc2)CC1 | > 10000 | 56 | > 10000
19 | COc1ccccc1N1CCN(CCN2C(=O)CC(=C3c4ccccc4-c4ccccc43)C2=O)CC1 | > 10000 | 57 | > 10000
20 | O=C1CC(=C2c3ccccc3-c3ccccc32)C(=O)N1CCN1CCN(c2cccc(Cl)c2)CC1 | > 10000 | > 10000 | > 10000
21 | O=C1CC(=C2c3ccccc3-c3ccccc32)C(=O)N1CCN1CCN(c2cccc(C(F)(F)F)c2)CC1 | > 10000 | > 10000 | > 10000
22 | O=C1CC(=C2c3ccccc3-c3ccccc32)C(=O)N1CN1CCN(c2cccc(C(F)(F)F)c2)CC1 | 114 | 791 | > 10000
23 | O=C1CC(=C2c3ccccc3-c3ccccc32)C(=O)N1CCCCN1CCN(c2cccc(Cl)c2)CC1 | 72 | 249 | > 1000
24 | O=C1CC(=C2c3ccccc3-c3ccccc32)C(=O)N1CN1CCN(c2ccc(F)cc2)CC1 | > 1000 | > 1000 | > 10000
25 | O=C1CC(=C2c3ccccc3-c3ccccc32)C(=O)N1CN1CCN(c2ccccc2)CC1 | 201 | > 1000 | > 10000
